Columns and labels:
D(1B) dopamine receptor [1] = molecular target: T1, D(1B) dopamine receptor (Homo sapiens, UniProt P21918); experiment: Displacement of [3H]-SCH-23390 from human recombinant dopamine D5 receptor expressed in CHO cells at 10 uM relative to control; format: cell-based
Method in brief: (§1)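 Off-target dopamine receptor radioligand binding (D1, D2L, D2S, D3, D5), run as a contract assay. Test compound at a single concentration of 10 µM, reported as % inhibition of specific binding, measured in duplicate.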

D(2) dopamine receptor [2] = molecular target: T2, D(2) dopamine receptor (Homo sapiens, UniProt P14416); experiment: Displacement of [3H]-Spiperone from human recombinant dopamine D2L receptor expressed in CHO cells at 10 uM relative to control; format: cell-based; method in brief: as §1
T2 sequence (P14416 whole entry): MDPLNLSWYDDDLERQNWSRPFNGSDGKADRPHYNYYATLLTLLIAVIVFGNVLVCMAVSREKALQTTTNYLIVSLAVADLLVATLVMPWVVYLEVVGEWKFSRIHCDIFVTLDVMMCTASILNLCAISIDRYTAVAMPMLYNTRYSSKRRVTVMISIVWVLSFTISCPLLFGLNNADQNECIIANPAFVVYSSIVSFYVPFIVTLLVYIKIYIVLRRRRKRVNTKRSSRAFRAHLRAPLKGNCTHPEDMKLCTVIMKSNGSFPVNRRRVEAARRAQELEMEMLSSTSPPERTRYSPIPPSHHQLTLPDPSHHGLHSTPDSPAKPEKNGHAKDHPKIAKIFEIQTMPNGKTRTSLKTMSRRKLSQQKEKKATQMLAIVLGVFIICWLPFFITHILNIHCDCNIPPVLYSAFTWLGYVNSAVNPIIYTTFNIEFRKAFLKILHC

D(4) dopamine receptor = molecular target: T3, D(4) dopamine receptor (Homo sapiens, UniProt P21917); experiment: Displacement of [3H]-Spiperone from human recombinant dopamine D4 receptor expressed in CHOK1 cells; format: cell-based, CHO-K1
T3 sequence (P21917 whole entry): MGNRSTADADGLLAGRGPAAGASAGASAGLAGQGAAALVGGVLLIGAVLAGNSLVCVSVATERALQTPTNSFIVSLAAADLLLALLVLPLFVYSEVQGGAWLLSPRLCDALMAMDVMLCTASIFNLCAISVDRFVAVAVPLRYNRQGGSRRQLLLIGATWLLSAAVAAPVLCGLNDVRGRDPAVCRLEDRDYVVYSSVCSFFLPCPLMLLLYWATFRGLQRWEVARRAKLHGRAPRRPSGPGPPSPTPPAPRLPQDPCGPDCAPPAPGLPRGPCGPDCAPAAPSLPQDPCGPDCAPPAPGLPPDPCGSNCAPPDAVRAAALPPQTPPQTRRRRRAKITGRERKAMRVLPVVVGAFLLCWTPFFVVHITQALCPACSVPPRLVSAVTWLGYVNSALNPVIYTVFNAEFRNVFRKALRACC
Method in brief: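 Radioligand binding at human D4 receptor using [3H]-spiperone, run as a contract assay in duplicate. IC50 and Ki were derived from concentration–response data. Single-point values are % inhibition of specific binding at 10 µM test compound.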

[3] = Plasma concentration in rat at 0.25 mg/kg, iv administered through cassette dosing at 0.25 hrs; format: ADME, organism-based
D(3) dopamine receptor [4] = molecular target: T4, D(3) dopamine receptor (Homo sapiens, UniProt P35462); experiment: Displacement of [3H]-Spiperone from human recombinant dopamine D3 receptor expressed in CHO cells at 10 uM relative to control; format: cell-based; method in brief: as §1
T4 sequence (P35462 whole entry): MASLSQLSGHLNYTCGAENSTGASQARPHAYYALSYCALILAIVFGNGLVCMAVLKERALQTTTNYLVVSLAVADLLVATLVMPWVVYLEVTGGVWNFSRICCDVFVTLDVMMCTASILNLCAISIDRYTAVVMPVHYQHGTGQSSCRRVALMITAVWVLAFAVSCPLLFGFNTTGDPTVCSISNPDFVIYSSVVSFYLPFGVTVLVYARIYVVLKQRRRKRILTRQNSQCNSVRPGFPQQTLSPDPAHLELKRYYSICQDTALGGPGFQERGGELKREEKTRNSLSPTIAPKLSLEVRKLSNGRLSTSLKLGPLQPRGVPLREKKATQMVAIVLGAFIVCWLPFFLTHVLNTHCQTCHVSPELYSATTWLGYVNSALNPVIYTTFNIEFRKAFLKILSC

[5] = Drug uptake in rat brain at 0.25 mg/kg, iv administered through cassette dosing at 0.25 hrs; format: ADME, organism-based; details: read-out: Drug uptake
Plasma = experiment: Fraction unbound in rat plasma by equilibrium dialysis method; format: ADME, cell-free
D(1A) dopamine receptor [6] = molecular target: T5, D(1A) dopamine receptor (Homo sapiens, UniProt P21728); experiment: Displacement of [3H]-SCH-23390 from human recombinant dopamine D1 receptor expressed in CHO cells at 10 uM relative to control; format: cell-based; method in brief: as §1
T5 sequence (P21728 whole entry): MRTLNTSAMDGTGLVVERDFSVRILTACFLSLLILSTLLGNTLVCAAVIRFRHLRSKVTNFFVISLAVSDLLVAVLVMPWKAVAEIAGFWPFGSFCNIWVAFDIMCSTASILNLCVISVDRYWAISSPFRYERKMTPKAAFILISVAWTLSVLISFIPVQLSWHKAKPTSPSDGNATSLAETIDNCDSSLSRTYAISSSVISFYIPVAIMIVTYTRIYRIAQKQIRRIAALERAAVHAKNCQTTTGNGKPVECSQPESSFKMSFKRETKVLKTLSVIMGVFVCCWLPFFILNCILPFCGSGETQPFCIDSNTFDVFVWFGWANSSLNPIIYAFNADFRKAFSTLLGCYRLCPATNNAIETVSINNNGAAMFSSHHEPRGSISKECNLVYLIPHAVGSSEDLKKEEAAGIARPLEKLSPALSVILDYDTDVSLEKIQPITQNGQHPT

[7] = Ratio of drug level in brain to plasma in rat at 0.25 mg/kg, iv administered through cassette dosing at 0.25 hrs; format: ADME, organism-based
D(2) dopamine receptor [8] = molecular target: T2, D(2) dopamine receptor; experiment: Displacement of [3H]-Spiperone from human recombinant dopamine D2S receptor expressed in CHO cells at 10 uM relative to control; format: cell-based; method in brief: as §1
[9] = Fraction unbound in human plasma by equilibrium dialysis method; format: ADME, cell-free
D(2) dopamine receptor [10] = molecular target: T2, D(2) dopamine receptor; experiment: Displacement of [3H]-Spiperone from human recombinant dopamine D2L receptor expressed in CHO cells; format: cell-based
Homo sapiens [11] = species on record: Homo sapiens; experiment: Selectivity ratio of Ki for human recombinant dopamine D2S receptor to Ki for human recombinant dopamine D4 receptor
D(2) dopamine receptor [12] = molecular target: T2, D(2) dopamine receptor; experiment: Displacement of [3H]-Spiperone from human recombinant dopamine D2S receptor expressed in CHO cells; format: cell-based
D(1B) dopamine receptor [13] = molecular target: T1, D(1B) dopamine receptor; experiment: Displacement of [3H]-SCH-23390 from human recombinant dopamine D5 receptor expressed in CHO cells; format: cell-based
[14] = molecular target: Dopamine receptors; D3 & D4 (Homo sapiens) (UniProt P35462+P21917); experiment: Selectivity ratio of Ki for human recombinant dopamine D3 receptor to Ki for human recombinant dopamine D4 receptor
Sequence of Dopamine receptors; D3 & D4 (Homo sapiens) (P35462 whole entry, looked up, one chain of several): as the sequence (P35462 whole entry) above

Homo sapiens [15] = species on record: Homo sapiens; experiment: Selectivity ratio of Ki for human recombinant dopamine D2L receptor to Ki for human recombinant dopamine D4 receptor
Homo sapiens [16] = species on record: Homo sapiens; experiment: Selectivity ratio of Ki for human recombinant dopamine D1 receptor to Ki for human recombinant dopamine D4 receptor
Homo sapiens [17] = species on record: Homo sapiens; experiment: Selectivity ratio of Ki for human recombinant dopamine D5 receptor to Ki for human recombinant dopamine D4 receptor
D(1A) dopamine receptor [18] = molecular target: T5, D(1A) dopamine receptor; experiment: Displacement of [3H]-SCH-23390 from human recombinant dopamine D1 receptor expressed in CHO cells; format: cell-based
D(3) dopamine receptor [19] = molecular target: T4, D(3) dopamine receptor; experiment: Displacement of [3H]-Spiperone from human recombinant dopamine D3 receptor expressed in CHO cells; format: cell-based
Liver microsome [20] = experiment: Drug metabolism in rat liver microsomes assessed as oxidative dealkylated metabolite formation in presence of NADPH; format: ADME
Liver microsome [21] = experiment: Metabolic stability in human liver microsomes in absence of NADPH; format: ADME
D(1B) dopamine receptor [22] = molecular target: T1, D(1B) dopamine receptor; details: CHO, 1 uM
Liver microsome [23] = experiment: Drug metabolism in human liver microsomes assessed as (S)-2-((6-chloropyridin-2-yloxy)methyl)morpholine formation in presence of NADPH; format: ADME
D(2) dopamine receptor [24] = molecular target: T2, D(2) dopamine receptor; details: CHO, 1 uM
Liver microsome [25] = experiment: Metabolic stability in rat liver microsomes in absence of NADPH; format: ADME
D(2) dopamine receptor [26] = molecular target: T2, D(2) dopamine receptor; details: CHO, 1 uM; remark: listed apart in the source
D(3) dopamine receptor [27] = molecular target: T4, D(3) dopamine receptor; details: CHO, 1 uM
D(1A) dopamine receptor [28] = molecular target: T5, D(1A) dopamine receptor; details: CHO, 1 uM
Liver microsome [29] = experiment: Drug level in human liver microsomes treated with (S)-2-((6-chloropyridin-2-yloxy)methyl)-4-((6-fluoro-1H-indol-3-yl)methyl)morpholine in presence of NADPH; format: ADME
Method in brief: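 Human liver microsomes incubated with compound plus NADPH, alongside a matched no-NADPH incubation; samples profiled for remaining parent and for metabolites formed.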

T1 sequence (P21918 whole entry): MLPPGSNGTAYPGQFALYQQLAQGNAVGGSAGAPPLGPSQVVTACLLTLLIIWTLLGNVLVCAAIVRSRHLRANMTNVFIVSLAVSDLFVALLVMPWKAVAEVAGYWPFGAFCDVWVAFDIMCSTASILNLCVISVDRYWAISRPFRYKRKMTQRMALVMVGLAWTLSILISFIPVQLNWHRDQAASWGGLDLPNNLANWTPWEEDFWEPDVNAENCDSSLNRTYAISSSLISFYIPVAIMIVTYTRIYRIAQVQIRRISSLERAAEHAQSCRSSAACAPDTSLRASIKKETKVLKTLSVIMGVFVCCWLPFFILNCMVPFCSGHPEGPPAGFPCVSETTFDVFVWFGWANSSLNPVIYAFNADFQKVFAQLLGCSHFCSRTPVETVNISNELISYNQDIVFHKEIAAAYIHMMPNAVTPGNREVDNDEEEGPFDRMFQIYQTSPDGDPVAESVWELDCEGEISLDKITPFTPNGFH

| SMILES | inhibition (D(1B) dopamine receptor [1]) [%] | inhibition (D(2) dopamine receptor [2]) [%] | IC50 (D(4) dopamine receptor) [nM] | Ki (D(4) dopamine receptor) [nM] | concentration at 0.25 h [3] [ng/mL] | inhibition (D(3) dopamine receptor [4]) [%] | concentration at 0.25 h [5] [ng/g] | Fu (Plasma) | inhibition (D(1A) dopamine receptor [6]) [%] | Kp [7] | inhibition (D(2) dopamine receptor [8]) [%] | Fu [9] | also measured |
| --- | --- | --- | --- | --- | --- | --- | --- | --- | --- | --- | --- | --- | --- |
| COc1ccc(CN2CCO[C@H](COc3ccccc3)C2)cc1F | < 50 | 78 | 56 | 14.3 | 14.7 | < 50 | 108 | 0.037 | < 50 | 7.38 | 76 | 0.031 | – |
| Clc1ccc2c(CN3CCO[C@H](COc4ccccc4)C3)c[nH]c2c1 | < 50 | 94 | 8 | 2.2 | 74.8 | 70 | 246 | 0.01 | < 50 | 3.29 | 93 | 0.006 | – |
| Clc1ccc(CN2CCO[C@H](CSc3ccccc3)C2)cc1 | – | – | 34 | 9.4 | 26.1 | – | 131 | 0.005 | – | 5.03 | < 50 | 0.008 | Ki (D(2) dopamine receptor [10]): > 10000 nM; Ratio Ki (Homo sapiens [11]): > 1000; Ki (D(2) dopamine receptor [12]): > 10000 nM; Ki (D(1B) dopamine receptor [13]): > 10000 nM; Ratio Ki [14]: > 1000; Ratio Ki (Homo sapiens [15]): > 1000; Ratio Ki (Homo sapiens [16]): > 1000; Ratio Ki (Homo sapiens [17]): > 1000; Ki (D(1A) dopamine receptor [18]): > 10000 nM; Ki (D(3) dopamine receptor [19]): > 10000 nM |
| Fc1ccc2c(CN3CCO[C@H](COc4ccccc4)C3)c[nH]c2c1 | < 50 | 78 | 18.9 | 5.2 | – | < 50 | – | 0.047 | < 50 | – | 76 | 0.017 | – |
| Clc1ccc(CN2CCO[C@H](COc3ccccc3)C2)cc1 | – | – | 150 | 42 | 42.5 | – | 197 | 0.007 | – | 4.62 | – | 0.007 | – |
| Fc1ccc2c(CN3CCO[C@H](COc4cccc(Cl)n4)C3)c[nH]c2c1 | – | – | 11.9 | 3.3 | – | – | – | 0.016 | – | – | < 50 | 0.015 | Ki (D(2) dopamine receptor [10]): > 10000 nM; Drug metabolism (Liver microsome [20]): metabolite_detected; Ratio Ki (Homo sapiens [11]): > 1000; Stability (Liver microsome [21]): Stable; Ki (D(2) dopamine receptor [12]): > 10000 nM; Ki (D(1B) dopamine receptor [13]): > 10000 nM; inhibition (D(1B) dopamine receptor [22]): < 10%; Ratio Ki [14]: > 1000; Drug metabolism (Liver microsome [23]): metabolite_detected; inhibition (D(2) dopamine receptor [24]): < 10%; Ratio Ki (Homo sapiens [15]): > 1000; Ratio Ki (Homo sapiens [16]): > 1000; Stability (Liver microsome [25]): Stable; Ratio Ki (Homo sapiens [17]): > 1000; Ki (D(1A) dopamine receptor [18]): > 10000 nM; inhibition (D(2) dopamine receptor [26]): < 10%; Ki (D(3) dopamine receptor [19]): > 10000 nM; inhibition (D(3) dopamine receptor [27]): < 10%; inhibition (D(1A) dopamine receptor [28]): < 10% |
| Clc1cccc(OC[C@@H]2CNCCO2)n1 | – | – | – | – | – | – | – | – | – | – | – | – | Drug metabolism (Liver microsome [29]): metabolite_detected |
| Cc1ccc(CN2CCO[C@H](CSc3ccccc3)C2)cc1C | – | – | 27 | 7.4 | 23.1 | – | 132 | 0.004 | – | 5.73 | < 50 | 0.001 | Ki (D(2) dopamine receptor [10]): > 10000 nM; Ratio Ki (Homo sapiens [11]): > 1000; Ki (D(2) dopamine receptor [12]): > 10000 nM; Ki (D(1B) dopamine receptor [13]): > 10000 nM; Ratio Ki [14]: > 1000; Ratio Ki (Homo sapiens [15]): > 1000; Ratio Ki (Homo sapiens [16]): > 1000; Ratio Ki (Homo sapiens [17]): > 1000; Ki (D(1A) dopamine receptor [18]): > 10000 nM; Ki (D(3) dopamine receptor [19]): > 10000 nM |
| c1ccc(OC[C@@H]2CN(Cc3ccc4[nH]ccc4c3)CCO2)cc1 | < 50 | 64 | 58 | 15.9 | – | < 50 | – | 0.069 | < 50 | – | 64 | 0.035 | – |
| Cn1ncc2cc(CN3CCO[C@H](COc4ccccc4)C3)ccc21 | – | – | 170 | 47 | 37.3 | – | 83.1 | 0.074 | – | 2.23 | – | 0.039 | – |
| COc1cc(CN2CCO[C@H](COc3ccccc3)C2)ccc1Cl | < 50 | 52 | 42 | 11.6 | – | < 50 | – | 0.025 | < 50 | – | 60 | 0.01 | – |

Reference: ChEMBL document CHEMBL3792377, “Synthesis and characterization of a series of chiral alkoxymethyl morpholine analogs as dopamine receptor 4 (D4R) antagonists” (Bioorg Med Chem Lett, 2016)
